# Reference: ChEMBL document CHEMBL4024769, “Synthesis and Investigation of Photophysical and Biological Properties of Novel S-Containing Bacteriopurpurinimides” (J Med Chem, 2017)
# How the values were obtained:
# [1] = Phototoxicity against mouse S37 cells implanted in F1 mouse assessed as tumor growth inhibition at 5 mg/kg, iv preincubated for 15 mins with subsequent 150 J/cm2 irradiation measured on day 15 post irradiation relative to control; format: functional; conditions: S37, light or radiation study, read-out: TGI
# Summary of the method: (§1)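 S37 sarcoma mice treated on day 7 of tumor growth with compound iv; tumors 140–160 mm3 beforehand, droperidol 0.25 mg ip as anesthetic. LED irradiation at 800 ± 21 nm, 100 mW/cm2, 150 J/cm2, given 15 or 30 min after dosing. Controls got iv 0.9% NaCl. Volume = d1×d2×d3×0.52; TGI = […]×100%.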
# [2] = Drug uptake in skin tumor of F1 mouse implanted with mouse S37 cells assessed as normalized fluorescence at 2.5 mg/kg, iv measured after 15 mins post injection in presence of He-Ne laser radiation by local fluorescence spectroscopic analysis; format: ADME, organism-based; conditions: in vivo, 0.25 h
# Summary of the method: (§2)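 S37 sarcoma-bearing immunocompetent F1 mice (18−22 g) given PS 2.5 mg/kg iv. Animals sacrificed at 0.25, 0.5, 2, 4 and 24 h, with three animals per time point. Skin, tumor and organ samples were read ex vivo by contact local fluorescence spectroscopy under He−Ne 632.8 nm excitation. Integrated 640−900 nm emission was normalized to the backscattered laser signal to give FN.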
# [3] = Phototoxicity against mouse S37 cells implanted in F1 mouse assessed as tumor growth inhibition at 5 mg/kg, iv preincubated for 15 mins with subsequent 150 J/cm2 irradiation measured on day 20 post irradiation relative to control; format: functional; conditions: S37, light or radiation study, read-out: TGI; summary of the method: as §1
# [4] = Phototoxicity against mouse S37 cells implanted in F1 mouse assessed as tumor growth inhibition at 5 mg/kg, iv preincubated for 15 mins with subsequent 150 J/cm2 irradiation measured on day 11 post irradiation relative to control; format: functional; conditions: S37, light or radiation study, read-out: TGI; summary of the method: as §1
# [5] = Phototoxicity against mouse S37 cells implanted in F1 mouse assessed as tumor growth inhibition at 2.5 mg/kg, iv preincubated for 15 mins with subsequent 150 J/cm2 irradiation measured on day 15 post irradiation relative to control; format: functional; conditions: S37, light or radiation study, read-out: TGI; summary of the method: as §1
# [6] = Phototoxicity against mouse S37 cells implanted in F1 mouse assessed as tumor growth inhibition at 2.5 mg/kg, iv preincubated for 15 mins with subsequent 150 J/cm2 irradiation measured on day 8 post irradiation relative to control; format: functional; conditions: S37, light or radiation study, read-out: TGI; summary of the method: as §1
# [7] = Phototoxicity against rat Sarcoma M1 cells implanted in rat assessed as volume of tumor necrotic zones at 2.5 mg/kg, ip administered as single dose on day 11 after inoculation followed by 300 J/cm2 irradiation after 2.5 to 3 hrs measured on day 3 post photodynamic therapy (reference value: 30 +/- 4%); format: functional
# Summary of the method: (§3)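 Rat M1 sarcoma was implanted subcutaneously in the left thigh, with randomisation on day 10. A single 2.5 mg/kg ip dose was given on day 11, then 810 nm laser (0.51 W/cm2, 300 J/cm2, 10 min) after 2.5−3 h. Tumours were sectioned on days 1, 3 and 12 after PDT (controls days 12, 14, 23), five animals per point. Parenchyma and necrotic zone volumes were estimated on hematoxylin and eosin staining.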
# [8] = Drug uptake in kidney tumor of F1 mouse implanted with mouse S37 cells assessed as normalized fluorescence at 2.5 mg/kg, iv measured after 24 hrs post injection in presence of He-Ne laser radiation by local fluorescence spectroscopic analysis; format: ADME, organism-based; conditions: in vivo
# Summary of the method: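 Single iv dose of 2.5 mg/kg given to F1 mice bearing S37 sarcoma. Skin, muscle, liver, kidney, spleen and tumor taken from three animals each at 0.25, 0.5, 2, 4 and 24 h and read ex vivo by contact local fluorescence spectroscopy. He–Ne 632.8 nm excitation; 640–900 nm integral normalized to backscattered laser signal (FN).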
# [9] = (§4) Phototoxicity against rat Sarcoma M1 cells implanted in rat assessed as volume of tumor parenchyma at 2.5 mg/kg, ip administered as single dose on day 11 after inoculation followed by 300 J/cm2 irradiation after 2.5 to 3 hrs measured on day 1 post photodynamic therapy by hematoxylin and eosin staining based assay (reference value: 69 +/- 6%); format: functional; summary of the method: as §3
# [10] = as §4, with “on day 12 post photodynamic” for “on day 1 post photodynamic”, “(reference value: 56 +/- 3%)” for “(reference value: 69 +/- 6%)”, “56 +/- 3%)” for “69 +/- 6%)”; format: functional; summary of the method: as §3
# [11] = Phototoxicity against mouse S37 cells assessed as cell growth inhibition preincubated for 4 hrs with subsequent 10 J/cm2 irradiation followed by incubation in absence of compound for 24 hrs by MTT assay; format: functional; conditions: S37, light or radiation study
# Summary of the method: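 S37 cells treated with 0.05–28 μM compound added 24 h after plating. After 0.25–6 h incubation, cells were irradiated with a halogen lamp through a KS-19 filter (720 nm) at 21.0 ± 1.0 mW/cm2, 10 J/cm2, with or without removing the compound. MTT read 24 h later; 50% growth inhibition taken as the value, mean of three tests.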
# [12] = Phototoxicity against rat Sarcoma M1 cells implanted in rat assessed as apoptotic index at 2.5 mg/kg, ip administered as single dose on day 11 after inoculation followed by 300 J/cm2 irradiation after 2.5 to 3 hrs measured on day 12 post photodynamic therapy (reference value: 0.37 +/- 0.06%); format: functional
# Summary of the method: (§5)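 Rats with M1 sarcoma implanted subcutaneously in the left thigh were randomized on day 10, 25 per group. Single ip dose of 2.5 mg/kg on day 11; laser irradiation 2.5–3 h later at 810 nm, 0.51 W/cm2, 300 J/cm2, 10 min over a 1.5 cm field. Five rats sampled per time point for H&E histology, PCNA immunohistochemistry (1:200) and tumor volume. Untreated controls; Student's test, p < 0.05.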
# [13] = Phototoxicity against mouse S37 cells implanted in F1 mouse assessed as tumor growth inhibition at 5 mg/kg, iv preincubated for 30 mins with subsequent 150 J/cm2 irradiation measured on day 18 post irradiation relative to control; format: functional; conditions: S37, light or radiation study, read-out: TGI; summary of the method: as §1
# [14] = Phototoxicity against rat Sarcoma M1 cells implanted in rat assessed as apoptotic index at 2.5 mg/kg, ip administered as single dose on day 11 after inoculation followed by 300 J/cm2 irradiation after 2.5 to 3 hrs measured on day 3 post photodynamic therapy (reference value: 0.31 +/- 0.02%); format: functional; summary of the method: as §5
# [15] = Drug uptake in tumor of F1 mouse implanted with mouse S37 cells assessed as normalized fluorescence units at 2.5 mg/kg, iv measured after 30 mins in presence of He-Ne laser radiation by local fluorescence spectroscopic analysis; format: ADME, organism-based, Neoplasm; conditions: in vivo, 0.5 h; summary of the method: as §2
# [16] = Phototoxicity against rat Sarcoma M1 cells implanted in rat assessed as tumor volume at 2.5 mg/kg, ip administered as single dose on day 11 after inoculation followed by 300 J/cm2 irradiation after 2.5 to 3 hrs measured on day 1 post photodynamic therapy (reference value: 1.22 +/- 0.18 mm3); format: functional; summary of the method: as §5
# [17] = as §4, with “on day 3 post photodynamic” for “on day 1 post photodynamic”, “(reference value: 70 +/- 4%)” for “(reference value: 69 +/- 6%)”, “70 +/- 4%)” for “69 +/- 6%)”; format: functional; summary of the method: as §3
smiles,measurement,setting,value
CCCO/N=C(\C)c1c(C)c2cc3nc(c4c5[nH]c(cc6nc(cc1[nH]2)[C@H](C)[C@H]6CC)c(C)c5C(=O)N(OCCC)C4=O)[C@@H](CCC(=O)OC)[C@@H]3C,inhibition in vivo at 5 mg/kg,[1],100%
same,Flu intensity,[2],2.2 RU
same,inhibition in vivo at 5 mg/kg,[3],100%
same,inhibition in vivo at 5 mg/kg,[4],100%
same,inhibition in vivo at 2.5 mg/kg,[5],100%
same,inhibition in vivo at 2.5 mg/kg,[6],100%
CCCO/N=C(\C)c1c(C)c2cc3nc(c4c5[nH]c(cc6nc(cc1[nH]2)[C@@H](C)[C@@H]6CC)c(C)c5C(=O)N(OCCC)C4=O)[C@H](CCC(=O)NCCSSCCNC(=O)CC[C@@H]1c2nc(cc4[nH]c(cc5nc(cc6[nH]c7c2C(=O)N(OCCC)C(=O)c7c6C)[C@H](CC)[C@H]5C)c(/C(C)=N/OCCC)c4C)[C@H]1C)[C@H]3C,Activity,[7],77%
same,Drug uptake,[8],Active
same,Activity,[9],39%
same,Activity,[10],30%
same,CC50,[11],0.05 µM
same,Activity,[12],0.42%
same,inhibition in vivo at 5 mg/kg,[13],100%
same,Activity,[14],0.43%
same,Flu intensity,[15],4 RU
same,Activity,[16],1.13 mm3
same,Activity,[17],23%
